Laboratory results reported in ChEMBL document CHEMBL4219150, “Fragment-Based Approach to Targeting Inosine-5'-monophosphate Dehydrogenase (IMPDH) from Mycobacterium tuberculosis” (J Med Chem, 2018).

tested on: Mycobacterium tuberculosis; assay: Inhibition of Mycobacterium tuberculosis IMPDH deltaCBS mutant assessed as reduction in NADH production using IMP as substrate at 100 uM preincubated for 5 mins followed by substrate addition measured for 32 mins in presence of NAD+

Row | Structure (SMILES) | inhibition [%]
1 | O=C(CSc1nc(-c2ccccc2)c[nH]1)Nc1ccc(I)cc1 | 46
2 | O=C(O)CSc1nc(-c2ccccc2)c[nH]1 | < 5
3 | CC(C)NC(=O)CSc1nc(-c2ccccc2)c[nH]1 | < 5
4 | O=C(CSc1ncc(-c2ccccc2)[nH]1)Nc1ccccc1 | < 5
5 | O=C(CSc1nc(-c2ccc(Br)cc2)c[nH]1)Nc1ccc(I)cc1 | 30
6 | O=C(O)CSc1nc(-c2ccc(Br)cc2)c[nH]1 | < 5
7 | O=C(CSc1nc(-c2ccc(Br)cc2)c[nH]1)Nc1ccc(-c2c[nH]cn2)cc1 | 20
8 | O=C(NCc1ncc(-c2ccc(Br)cc2)[nH]1)Nc1ccc(-c2c[nH]cn2)cc1 | 56
9 | O=C(CSc1nc(-c2ccccc2)c[nH]1)Nc1ccc(-c2c[nH]cn2)cc1 | 24
10 | Brc1ccc(-c2c[nH]cn2)cc1 | < 5
11 | O=C(CSc1nc(-c2ccc(Br)cc2)c[nH]1)Nc1ccc2occc2c1 | 31
12 | O=C(CSc1nc(-c2ccccc2)c[nH]1)Nc1ccc2occc2c1 | 36
13 | O=C(CSc1nc(-c2ccc(Br)cc2)c[nH]1)Nc1ccccc1 | 13

tested on: Mycobacterium tuberculosis; assay: Uncompetitive inhibition of Mycobacterium tuberculosis IMPDH deltaCBS mutant
Procedure, shortened: (§1)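 Enzyme was Mth IMPDH ΔCBS expressed in E. coli BL21(DE3) at 18°C with 500 µM IPTG, then Ni-IMAC purified, TEV-cleaved and run on gel filtration; assay buffer and 37°C conditions as in the activity assay. […] Initial rates were fit to uncompetitive or mixed inhibition equations, and the pattern was read from Lineweaver-Burk plots.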

Row | Structure (SMILES) | alphaKi [µM]
14 | Cc1n[nH]c(C)c1S(=O)(=O)Nc1ccc2c[nH]nc2c1 | 0.22
15 | O=C(C1CCCCC1)N1CCN(S(=O)(=O)c2ccc3cnccc3c2)CC1 | 0.12

tested on: Mycobacterium tuberculosis; assay: Uncompetitive inhibition of Mycobacterium tuberculosis IMPDH deltaCBS mutant expressed in Escherichia coli BL21(DE3) in presence of IMP and NAD+; procedure, shortened: as §1

Row | Structure (SMILES) | alphaKi [µM]
16 | C=C(C)c1cccc(C(C)(C)NC(=O)Nc2ccc(Cl)c(C(=O)N(C)C)c2)c1 | 0.009
17 | COc1c(C)c2c(c(O)c1C/C=C(\C)Cn1cc(COC[C@H]3O[C@@H](n4cnc5c(N)ncnc54)[C@H](O)[C@@H]3O)nn1)C(=O)OC2 | 1

tested on: Mycobacterium tuberculosis; assay: Inhibition of Mycobacterium tuberculosis IMPDH deltaCBS mutant assessed as reduction in NADH production using IMP as substrate at 10 uM preincubated for 5 mins followed by substrate addition measured for 32 mins in presence of NAD+

Row | Structure (SMILES) | inhibition [%]
18 | CC(Oc1ccc(-c2cn(C)cn2)cc1)C(=O)Nc1nc(-c2ccc(Br)cc2)co1 (stereo unspecified) | 83
19 | CC(Oc1ccc(-c2cn(C)cn2)cc1)C(=O)Nc1ccc(I)cc1 (stereo unspecified) | 97
20 | COc1ccc(-c2c[nH]c(NC(=O)C(C)Oc3ccc(-c4cn(C)cn4)cc3)n2)cc1 (stereo unspecified) | 95
21 | CC(Oc1ccc(-c2cn(C)cn2)cc1)C(=O)Nc1nc(-c2ccc(N3CCOCC3)cc2)c[nH]1 (stereo unspecified) | 94
22 | CC(Oc1ccc(-c2cn(C)cn2)cc1)C(=O)Nc1ccccc1 (stereo unspecified) | 4
23 | CC(Oc1ccc(-c2cn(C)cn2)cc1)C(=O)Nc1nc(-c2ccc(I)cc2)c[nH]1 (stereo unspecified) | 96
24 | CC(Oc1ccc(-c2cn(C)cn2)cc1)C(=O)Nc1nc(-c2ccc(Br)cc2)c[nH]1 (stereo unspecified) | 99
25 | CC(Oc1ccc(-c2cn(C)cn2)cc1)C(=O)Nc1nc(-c2ccccc2)c[nH]1 (stereo unspecified) | 77
26 | COc1ccc(OC(C)C(=O)Nc2ccc(I)cc2)cc1 (stereo unspecified) | 92
27 | C[C@H](Oc1ccc(-c2cn(C)cn2)cc1)C(=O)Nc1nc(-c2ccc(Br)cc2)c[nH]1 | 99

tested on: Mycobacterium tuberculosis; assay: (§2) Mixed-type inhibition of Mycobacterium tuberculosis IMPDH deltaCBS mutant assessed as reduction in NADH production preincubated for 5 mins followed by substrate IMP addition at increasing concentration measured for 32 mins in presence of constant concentration of NAD+ by Lineweaver-Burk plot analysis

Row | Structure (SMILES) | alphaKi [µM]
28 | Cc1ccc(-c2nc(C(=O)O)cs2)cc1 | 398

tested on: Mycobacterium tuberculosis; assay: Inhibition of Mycobacterium tuberculosis IMPDH deltaCBS mutant assessed as reduction in NADH production at 1 mM using IMP as substrate preincubated for 5 mins followed by substrate addition measured for 32 mins in presence of NAD+

Row | Structure (SMILES) | inhibition [%]
29 | OCc1ccc2sccc2c1 | 53
30 | O=C(O)c1ccccc1-n1cccc1 | 72
31 | Oc1cccc2ccccc12 | 68
32 | Nc1ccc(-n2ccnc2)cc1 | 64
33 | Oc1ccc2ccccc2c1 | 57
34 | O=C(O)c1cc2sccc2s1 | 86
35 | Clc1ccc(-c2cnc[nH]2)cc1 | 59
36 | Cc1ccc(-c2nc(C(=O)O)cs2)cc1 | 88
37 | Nc1[nH]ncc1-c1cccc(Br)c1 | 50
38 | COc1ccc2ccc(O)cc2c1 | 66
39 | N#Cc1c[nH]c2ccccc12 | 51
40 | Brc1ccc(-c2c[nH]cn2)cc1 | 65
41 | Oc1ccc2ccc(O)cc2c1 | 77
42 | Nc1n[nH]c(-c2ccccc2)c1Br | 53
43 | CC(=O)Nc1cc(C)ccc1O | 79
44 | O=C(O)c1cc2cccc(O)c2cc1O | 98
45 | CC1(C)Cc2cccc(CO)c2O1 | 99

tested on: Mycobacterium tuberculosis; assay: as §2, with “Uncompetitive” for “Mixed-type”

Row | Structure (SMILES) | alphaKi [µM]
46 | COc1ccc(OC(C)C(=O)Nc2ccc(I)cc2)cc1 (stereo unspecified) | 0.86
